# The source made the active and inactive calls. The rule behind the calls is not given here.
# Experiments:
# [1] = target: T1, DNA topoisomerase 1 (Homo sapiens) (UniProt P11387); experiment: Inhibition of recombinant human DNA topoisomerase 1 assessed as relaxation of plasmid DNA pBR322 at 50 uM by agarose gel electrophoresis
# T1 sequence (whole entry): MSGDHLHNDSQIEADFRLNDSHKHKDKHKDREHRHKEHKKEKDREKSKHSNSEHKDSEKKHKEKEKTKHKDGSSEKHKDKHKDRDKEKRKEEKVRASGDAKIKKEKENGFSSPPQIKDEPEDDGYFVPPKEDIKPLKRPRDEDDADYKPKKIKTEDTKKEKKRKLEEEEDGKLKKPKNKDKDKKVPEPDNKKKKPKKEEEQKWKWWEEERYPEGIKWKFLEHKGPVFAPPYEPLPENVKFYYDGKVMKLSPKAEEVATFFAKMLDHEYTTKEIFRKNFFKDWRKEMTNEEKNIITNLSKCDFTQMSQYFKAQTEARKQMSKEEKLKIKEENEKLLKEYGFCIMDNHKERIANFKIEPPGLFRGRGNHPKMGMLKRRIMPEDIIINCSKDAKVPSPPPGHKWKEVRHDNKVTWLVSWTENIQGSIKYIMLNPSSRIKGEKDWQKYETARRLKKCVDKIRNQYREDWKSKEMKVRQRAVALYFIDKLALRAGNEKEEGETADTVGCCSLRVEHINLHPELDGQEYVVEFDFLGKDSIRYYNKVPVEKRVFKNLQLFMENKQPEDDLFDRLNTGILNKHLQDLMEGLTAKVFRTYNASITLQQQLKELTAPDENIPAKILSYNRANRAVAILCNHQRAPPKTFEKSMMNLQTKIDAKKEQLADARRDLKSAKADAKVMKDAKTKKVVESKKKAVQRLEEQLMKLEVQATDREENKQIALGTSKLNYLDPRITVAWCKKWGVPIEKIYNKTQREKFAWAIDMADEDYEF
# Procedure, shortened: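 pBR322 (100 ng) was incubated with 1.0 unit recombinant human topoisomerase I and compound (50 μM) at 37 °C for 30 min. Relaxation buffer was 35 mM Tris-HCl pH 8.0, 5 mM MgCl2, 72 mM KCl, 0.01% BSA, 2 mM spermidine, 5 mM DTT. Products were resolved on 1% agarose in TAE at 100 V for 25 min and stained with ethidium bromide.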
# K562 [2] = experiment: Antiproliferative activity against human K562 cells after 48 hrs by MTT assay; format: functional, cell-based; details: K562, 48 h
# Procedure, shortened: (§1)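 Cells were grown at 37 °C in 5% CO₂ with 10% FBS, penicillin and streptomycin. Media were IMDM for K562; DMEM for HepG-2, A-375, U-118 MG and A172; RPMI 1640 for CNE-2 and HeLa; MEM-EBSS for U251. MTT (5 mg/mL) was added for 4 h at 37 °C, formazan dissolved in DMSO, and A490 read. IC50 is the concentration giving 50% growth inhibition.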
# HepG2 = experiment: Antiproliferative activity against human HepG2 cells after 48 hrs by MTT assay; format: functional, cell-based; details: HepG2, 48 h; procedure, shortened: as §1
# K562 [3] = experiment: Induction of apoptosis in human K562 cells assessed as activation of caspase 9 at 10 uM after 48 hrs by Western blot analysis; format: functional, cell-based
# Procedure, shortened: (§2)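 K562 cells in 6 cm dishes were exposed to 1, 5 or 10 μM for 48 h, then lysed at 0 °C for 0.5 h and spun at 20,000 g for 10 min. Protein was measured by BCA. Lysates were run on 12% SDS-PAGE and transferred to PVDF. Membranes were blocked in 5% milk for 1 h, then given primary antibody overnight at 4 °C.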
# K562 [4] = experiment: Induction of apoptosis in human K562 cells assessed as necrotic cells at 2.5 uM by annexin V-FITC/propidium iodide staining-based flow cytometry (reference value: 0.203%); format: functional
# [5] = Antiproliferative activity against human A172 cells after 48 hrs by MTT assay; format: functional, cell-based; details: A 172, 48 h; procedure, shortened: as §1
# K562 [6] = experiment: Induction of apoptosis in human K562 cells assessed as apoptotic cells at 10 uM by annexin V-FITC/propidium iodide staining-based flow cytometry (reference value: 0.162%)
# [7] = Antiproliferative activity against human U118MG cells after 48 hrs by MTT assay; format: functional, cell-based; details: U-118-MG; procedure, shortened: as §1
# K562 [8] = experiment: Induction of apoptosis in human K562 cells assessed as late apoptotic or necrotic cells at 2.5 uM by annexin V-FITC/propidium iodide staining-based flow cytometry (reference value: 0.162%)
# K562 [9] = experiment: Induction of apoptosis in human K562 cells assessed as necrotic cells at 10 uM by annexin V-FITC/propidium iodide staining-based flow cytometry (reference value: 0.203%); format: functional
# U-251 = experiment: Antiproliferative activity against human U251 cells after 48 hrs by MTT assay; format: functional, cell-based; details: U-251, 48 h; procedure, shortened: as §1
# K562 [10] = experiment: Induction of apoptosis in human K562 cells assessed as viable cells at 2.5 uM by annexin V-FITC/propidium iodide staining-based flow cytometry (reference value: 98.9%); format: functional; details: read-out: Activity
# Calf thymus DNA [11] = experiment: Binding affinity to calf thymus DNA after 3 mins by fluorescence absorption spectroscopy; format: nucleic-acid assay; details: Bos taurus
# Procedure, shortened: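 Fluorescence titration of the compound (3.75 μM final) in 10 mM Tris-HCl, 10 mM NaCl, pH 7.0, with ct DNA at 0, 1, 2, 3, 4 and 5 μM final. Samples sat 3 min before emission spectra were recorded. The binding constant came from the Stern-Volmer fit F0/F = 1 + K[Q], with [Q] the DNA concentration.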
# [12] = Antiproliferative activity against human CNE2 cells after 48 hrs by MTT assay; format: functional, cell-based; details: CNE-2, 48 h; procedure, shortened: as §1
# K562 [13] = experiment: Induction of apoptosis in human K562 cells assessed as activation of caspase 3 at 10 uM after 48 hrs by Western blot analysis; format: functional, cell-based; procedure, shortened: as §2
# K562 [14] = experiment: Induction of apoptosis in human K562 cells assessed as loss of mitochondrial membrane potential at 10 uM using JC-1 staining by fluorescence assay; format: functional, cell-based
# Procedure, shortened: (§3)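 Mitochondrial membrane potential in treated K562 cells (0, 2.5, 10 μM) was measured with a JC-1 kit. Red fluorescence marks high potential and green marks low. CCCP at 10 μM served as positive control.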
# K562 [15] = experiment: Induction of apoptosis in human K562 cells assessed as downregulation of Bcl-xL protein expression at 10 uM after 48 hrs by Western blot analysis; format: functional, cell-based; procedure, shortened: as §2
# K562 [16] = experiment: Induction of apoptosis in human K562 cells assessed as activation of caspase 7 at 10 uM after 48 hrs by Western blot analysis; format: functional, cell-based; procedure, shortened: as §2
# K562 [17] = experiment: Induction of apoptosis in human K562 cells assessed as PARP cleavage at 10 uM after 48 hrs by Western blot analysis; format: functional, cell-based; procedure, shortened: as §2
# Calf thymus DNA [18] = experiment: Binding affinity to calf thymus DNA after 3 mins by UV-vis absorption spectra analysis; format: nucleic-acid assay, Bos taurus
# Procedure, shortened: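 ct DNA titration of the compound (40 μM) in 10 mM Tris-HCl, 10 mM NaCl, pH 7.0, at [DNA]/[compound] 0–1.0, in a 1.0 cm quartz cell. Samples sat 3 min before UV-vis spectra were recorded. Kb was taken as the slope-to-intercept ratio of [DNA]/(εa−εf) plotted against [DNA].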
# K562 [19] = experiment: Induction of apoptosis in human K562 cells assessed as viable cells at 10 uM by annexin V-FITC/propidium iodide staining-based flow cytometry (reference value: 98.9%); format: functional; details: read-out: Activity
# A-375 = experiment: Antiproliferative activity against human A375 cells after 48 hrs by MTT assay; format: functional, cell-based; details: A-375, 48 h; procedure, shortened: as §1
# HeLa = experiment: Antiproliferative activity against human HeLa cells after 48 hrs by MTT assay; format: functional, cell-based; procedure, shortened: as §1
# K562 [20] = experiment: Induction of apoptosis in human K562 cells assessed as early apoptotic cells at 10 uM by annexin V-FITC/propidium iodide staining-based flow cytometry (reference value: 0.709%)
# K562 [21] = experiment: Induction of apoptosis in human K562 cells assessed as loss of mitochondrial membrane potential at 2.5 uM using JC-1 staining by fluorescence assay; format: functional, cell-based; procedure, shortened: as §3
# K562 [22] = experiment: Induction of apoptosis in human K562 cells assessed as early apoptotic cells at 2.5 uM by annexin V-FITC/propidium iodide staining-based flow cytometry (reference value: 0.709%)
smiles,measurement,setting,value
COc1ccc2nc3ccccc3c(Nc3nc4ccccc4[nH]3)c2c1,inhibition,[1],Active
same,IC50,K562 [2],8.63 µM
same,IC50,HepG2,4.53 µM
Fc1ccc2c(NCc3nc4ccccc4[nH]3)c3ccccc3nc2c1,inhibition,[1],Active
same,IC50,K562 [2],28.5 µM
same,IC50,HepG2,10.7 µM
COc1ccc2nc3ccccc3c(NCc3nc4ccccc4[nH]3)c2c1,inhibition,[1],Active
same,IC50,K562 [2],4.68 µM
same,IC50,HepG2,8.92 µM
COc1cccc2c(NCc3nc4ccccc4[nH]3)c3ccccc3nc12,inhibition,[1],Active
same,IC50,K562 [2],7.46 µM
same,IC50,HepG2,28.5 µM
Cc1ccc2c(NCc3nc4ccccc4[nH]3)c3ccccc3nc2c1,inhibition,[1],Active
same,IC50,K562 [2],25.1 µM
same,IC50,HepG2,32.6 µM
CCc1ccc2nc3ccccc3c(NCc3nc4ccccc4[nH]3)c2c1,inhibition,[1],Active
same,IC50,K562 [2],7.52 µM
same,IC50,HepG2,> 50 µM
CCCCc1ccc2nc3ccccc3c(NCc3nc4ccccc4[nH]3)c2c1,Activity,K562 [3],Active
same,inhibition,[1],Active
same,Activity,K562 [4],0.55%
same,IC50,K562 [2],2.68 µM
same,IC50,[5],2.86 µM
same,apoptotic cells at 10 µM,K562 [6],10.6%
same,IC50,[7],1.98 µM
same,late apoptotic or necrotic cells at 2.5 µM,K562 [8],1.27%
same,Activity,K562 [9],1.37%
same,IC50,U-251,2.39 µM
same,viability at 2.5 µM,K562 [10],83.3%
same,Activity,Calf thymus DNA [11],Active
same,IC50,[12],2.62 µM
same,Activity,K562 [13],Active
same,Activity,K562 [14],Active
same,Activity,K562 [15],Active
same,Activity,K562 [16],Active
same,Activity,K562 [17],Active
same,Kb,Calf thymus DNA [18],1.88 ×10⁵ /M
same,viability at 10 µM,K562 [19],30.8%
same,IC50,A-375,3.2 µM
same,IC50,HeLa,2.76 µM
same,early apoptotic cells at 10 µM,K562 [20],57.3%
same,Activity,K562 [21],Active
same,IC50,HepG2,8.11 µM
same,early apoptotic cells at 2.5 µM,K562 [22],14.9%
Fc1cc2nc3ccccc3c(NCc3nc4ccccc4[nH]3)c2cc1F,inhibition,[1],Active
same,IC50,K562 [2],17.4 µM
same,IC50,HepG2,25.7 µM
Cc1ccc2nc3ccccc3c(NCc3nc4ccccc4[nH]3)c2c1,inhibition,[1],Active
same,IC50,K562 [2],12.3 µM
same,IC50,HepG2,38.8 µM
COc1ccc2c(NCc3nc4ccccc4[nH]3)c3ccccc3nc2c1,inhibition,[1],Active
same,IC50,K562 [2],15.2 µM
same,IC50,HepG2,15.4 µM
c1ccc2[nH]c(Nc3c4ccccc4nc4ccccc34)nc2c1,inhibition,[1],Active
same,IC50,K562 [2],> 50 µM
same,IC50,HepG2,4.01 µM
Cc1cccc2c(NCc3nc4ccccc4[nH]3)c3ccccc3nc12,inhibition,[1],Active
same,IC50,K562 [2],42.6 µM
same,IC50,HepG2,> 50 µM
Clc1ccc2nc3ccccc3c(NCc3nc4ccccc4[nH]3)c2c1,inhibition,[1],Active
same,IC50,K562 [2],11.8 µM
same,IC50,HepG2,40.6 µM
c1ccc2[nH]c(-c3ccc(Nc4c5ccccc5nc5ccccc45)cc3)nc2c1,inhibition,[1],Active
same,IC50,K562 [2],2.82 µM
same,IC50,HepG2,> 50 µM
COc1cccc2c(Nc3nc4ccccc4[nH]3)c3ccccc3nc12,inhibition,[1],Active
same,IC50,K562 [2],7.2 µM
same,IC50,HepG2,6.32 µM
c1ccc2[nH]c(CNc3c4ccccc4nc4ccccc34)nc2c1,inhibition,[1],Active
same,IC50,K562 [2],11.2 µM
same,IC50,HepG2,> 50 µM
c1ccc2[nH]c(Sc3c4ccccc4nc4ccccc34)nc2c1,inhibition,[1],Active
same,IC50,K562 [2],14 µM
same,IC50,HepG2,> 50 µM

# Source: ChEMBL document CHEMBL3399995, “Synthesis and biological evaluation of benzimidazole acridine derivatives as potential DNA-binding and apoptosis-inducing agents” (Bioorg Med Chem, 2015)
